Results: ChEMBL document CHEMBL4261600 (Eur J Med Chem, 2018)

Experiments:
[1] = AUC (0 to t) in mouse at 10 mg/kg, po by LC-MS/MS analysis; format: ADME, organism-based; conditions: in vivo
In short: (§1)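 Non-compartmental PK. Male SD rats 190-210 g, mice and beagle dogs acclimatized one week, fasted 12 h with water, split into iv and po groups (mice 48, rats 6, dogs 6). iv 3/3/2 mg/kg (mice/rats/dogs); po 10/20/10 mg/kg; vehicle DMSO in 5% glucose water. Blood at 2 or 5 to 720 min; plasma protein-precipitated with methanol, caffeine internal standard, LC-MS/MS.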

[2] = biological target: Activin receptor type-1-like (Homo sapiens) (UniProt P37023); assay: Binding affinity to wild-type human ACVRL1 (L164 to Q503 residues) expressed in bacterial expression system assessed as remaining unbound target protein level at 1000 nM by Kinomescan method relative to control
In short: (§2)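 Single-point competition binding screen across a panel of 468 kinases and mutants, with the inhibitor at 1 μM. Binding is read out as percent of a DMSO control, and targets below 1 percent control were classed as strong binders.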

[3] = biological target: Cyclin-dependent kinase 11B (Homo sapiens, UniProt P21127); assay: Binding affinity to wild-type human partial length CDC2L1 (P353 to G692 residues) expressed in bacterial expression system assessed as remaining unbound target protein level at 1000 nM by Kinomescan method relative to control
In short: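 Profiled in a KINOMEscan binding panel with the inhibitor at a single concentration of 1 μM. Binding to each kinase was read out as percent of control, relative to a DMSO control. Strong binders were defined as those with a percent control value below 1.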

[4] = biological target: Tyrosine-protein kinase ITK/TSK (Homo sapiens) (UniProt Q08881); assay: Binding affinity to wild-type human partial length ITK (R335 to L620 residues) expressed in bacterial expression system assessed as remaining unbound target protein level at 1000 nM by Kinomescan method relative to control
[5] = biological target: Serine/threonine-protein kinase WNK1 (Homo sapiens) (UniProt Q9H4A3); assay: Binding affinity to wild-type human partial length WNK1 (Q194 to A490 residues) expressed in mammalian expression system assessed as remaining unbound target protein level at 1000 nM by Kinomescan method relative to control
[6] = biological target: Homeodomain-interacting protein kinase 1 (Homo sapiens) (UniProt Q86Z02); assay: Binding affinity to wild-type human partial length HIPK1 (M146 to I555 residues) expressed in mammalian expression system assessed as remaining unbound target protein level at 1000 nM by Kinomescan method relative to control
[7] = biological target: Dual specificity tyrosine-phosphorylation-regulated kinase 1A (Homo sapiens) (UniProt Q13627); assay: Binding affinity to wild-type human partial length DYRK1A (H129 to S509 residues) expressed in mammalian expression system assessed as remaining unbound target protein level at 1000 nM by Kinomescan method relative to control
In short: (§3)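 KINOMEscan binding panel of 468 kinases/mutants. Inhibitor was tested at a single concentration of 1 μM. Binding is reported as percent of control, defined relative to a DMSO control.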

[8] = biological target: Serine/threonine-protein kinase SIK3 (Homo sapiens) (UniProt Q9Y2K2); assay: Binding affinity to wild-type human partial length QSK (A90 to L395 residues) expressed in mammalian expression system assessed as remaining unbound target protein level at 1000 nM by Kinomescan method relative to control
[9] = biological target: Cyclin-dependent kinase 2 (Homo sapiens) (UniProt P24941); assay: Binding affinity to wild-type human full length CDK2 (M1 to L298 residues) expressed in bacterial expression system assessed as remaining unbound target protein level at 1000 nM by Kinomescan method relative to control; in short: as §2
[10] = biological target: cGMP-dependent protein kinase 1 (Homo sapiens) (UniProt Q13976); assay: Binding affinity to wild-type human partial length PRKG1 (L339 to F686 residues) expressed in bacterial expression system assessed as remaining unbound target protein level at 1000 nM by Kinomescan method relative to control
[11] = biological target: Phosphatidylinositol 3-kinase C2 domain-containing subunit gamma (Homo sapiens) (UniProt O75747); assay: Binding affinity to wild-type human partial length PIK3C2G (M1 to I1446 residues) expressed in mammalian expression system assessed as remaining unbound target protein level at 1000 nM by Kinomescan method relative to control; in short: as §3
[12] = biological target: Tyrosine-protein kinase Mer (Homo sapiens) (UniProt Q12866); assay: Binding affinity to wild-type human partial length MERTK (R557 to L884 residues) expressed in bacterial expression system assessed as remaining unbound target protein level at 1000 nM by Kinomescan method relative to control; in short: as §3
[13] = AUC (0 to t) in beagle dog at 10 mg/kg, po by LC-MS/MS analysis; format: ADME, organism-based, Canis lupus familiaris; conditions: in vivo; in short: as §1
[14] = biological target: Macrophage colony-stimulating factor 1 receptor (Homo sapiens) (UniProt P07333); assay: Binding affinity to wild-type human partial length CSF1R (I564 to S939 residues) expressed in bacterial expression system assessed as remaining unbound target protein level at 1000 nM by Kinomescan method relative to control
[15] = biological target: Serine/threonine-protein kinase PLK3 (Homo sapiens) (UniProt Q9H4B4); assay: Binding affinity to wild-type human partial length PLK3 (A42 to L334 residues) expressed in mammalian expression system assessed as remaining unbound target protein level at 1000 nM by Kinomescan method relative to control
[16] = tested on: Phosphatidylinositol 4,5-bisphosphate 3-kinase catalytic subunit alpha isoform (Homo sapiens), P42336 [C420R]; assay: Binding affinity to human partial length PIK3CA C420R mutant (R108 to N1068 residues) expressed in mammalian expression system assessed as remaining unbound target protein level at 1000 nM by Kinomescan method relative to control
In short: (§4)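 KINOMEscan competition-binding profiling across the panel of 468 kinases and mutants, with inhibitor tested at 1 μM. Binding is expressed as percent of control, with DMSO as the reference control.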

[17] = tested on: Tyrosine-protein kinase ABL1 (Homo sapiens), P00519 [H396P]; assay: Binding affinity to human non-phosphorylated ABL1 H396P mutant (S229 to K512 residues) expressed in mammalian expression system assessed as remaining unbound target protein level at 1000 nM by Kinomescan method relative to control; in short: as §4
[18] = biological target: Myosin light chain kinase family member 4 (Homo sapiens) (UniProt Q86YV6); assay: Binding affinity to wild-type human partial length MYLK4 (V79 to S380 residues) expressed in bacterial expression system assessed as remaining unbound target protein level at 1000 nM by Kinomescan method relative to control; in short: as §3
[19] = biological target: Peripheral plasma membrane protein CASK (Homo sapiens) (UniProt O14936); assay: Binding affinity to wild-type human partial length CASK (M1 to H315 residues) expressed in mammalian expression system assessed as remaining unbound target protein level at 1000 nM by Kinomescan method relative to control
In short: (§5)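 KINOMEscan competition binding profile across a panel of 468 kinases and mutants, with the inhibitor tested at a single concentration of 1 μM. Binding is reported as percent of control, meaning signal relative to a DMSO control.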

[20] = biological target: Non-receptor tyrosine-protein kinase TNK1 (Homo sapiens) (UniProt Q13470); assay: Binding affinity to wild-type human full length TNK1 (M1 to P661 residues) expressed in bacterial expression system assessed as remaining unbound target protein level at 1000 nM by Kinomescan method relative to control; in short: as §5

Cyclin-dependent kinase 11B, sequence (P21127 whole entry, the tested form may be a part): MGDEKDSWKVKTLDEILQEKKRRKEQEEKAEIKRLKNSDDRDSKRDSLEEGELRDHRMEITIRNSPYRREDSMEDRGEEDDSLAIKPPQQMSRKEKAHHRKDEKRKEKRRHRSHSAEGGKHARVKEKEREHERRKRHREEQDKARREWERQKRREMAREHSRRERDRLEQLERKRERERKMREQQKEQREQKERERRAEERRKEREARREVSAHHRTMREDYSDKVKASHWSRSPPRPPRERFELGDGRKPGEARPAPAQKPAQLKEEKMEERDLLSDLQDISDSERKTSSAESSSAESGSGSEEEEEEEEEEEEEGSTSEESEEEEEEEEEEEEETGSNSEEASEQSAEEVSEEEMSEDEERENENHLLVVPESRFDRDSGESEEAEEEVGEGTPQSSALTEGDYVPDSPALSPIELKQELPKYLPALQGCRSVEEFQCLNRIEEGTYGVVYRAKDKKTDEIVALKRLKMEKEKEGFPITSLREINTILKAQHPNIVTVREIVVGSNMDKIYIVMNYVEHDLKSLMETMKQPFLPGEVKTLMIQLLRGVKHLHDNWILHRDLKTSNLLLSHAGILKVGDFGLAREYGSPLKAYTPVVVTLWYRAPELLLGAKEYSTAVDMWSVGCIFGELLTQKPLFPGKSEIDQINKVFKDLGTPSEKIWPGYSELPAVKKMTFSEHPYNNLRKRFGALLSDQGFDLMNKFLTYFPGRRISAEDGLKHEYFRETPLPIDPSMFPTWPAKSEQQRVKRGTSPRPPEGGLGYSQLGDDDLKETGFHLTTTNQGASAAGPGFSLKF
Serine/threonine-protein kinase WNK1 (Homo sapiens), sequence (Q9H4A3 whole entry, looked up, the tested form may be a part): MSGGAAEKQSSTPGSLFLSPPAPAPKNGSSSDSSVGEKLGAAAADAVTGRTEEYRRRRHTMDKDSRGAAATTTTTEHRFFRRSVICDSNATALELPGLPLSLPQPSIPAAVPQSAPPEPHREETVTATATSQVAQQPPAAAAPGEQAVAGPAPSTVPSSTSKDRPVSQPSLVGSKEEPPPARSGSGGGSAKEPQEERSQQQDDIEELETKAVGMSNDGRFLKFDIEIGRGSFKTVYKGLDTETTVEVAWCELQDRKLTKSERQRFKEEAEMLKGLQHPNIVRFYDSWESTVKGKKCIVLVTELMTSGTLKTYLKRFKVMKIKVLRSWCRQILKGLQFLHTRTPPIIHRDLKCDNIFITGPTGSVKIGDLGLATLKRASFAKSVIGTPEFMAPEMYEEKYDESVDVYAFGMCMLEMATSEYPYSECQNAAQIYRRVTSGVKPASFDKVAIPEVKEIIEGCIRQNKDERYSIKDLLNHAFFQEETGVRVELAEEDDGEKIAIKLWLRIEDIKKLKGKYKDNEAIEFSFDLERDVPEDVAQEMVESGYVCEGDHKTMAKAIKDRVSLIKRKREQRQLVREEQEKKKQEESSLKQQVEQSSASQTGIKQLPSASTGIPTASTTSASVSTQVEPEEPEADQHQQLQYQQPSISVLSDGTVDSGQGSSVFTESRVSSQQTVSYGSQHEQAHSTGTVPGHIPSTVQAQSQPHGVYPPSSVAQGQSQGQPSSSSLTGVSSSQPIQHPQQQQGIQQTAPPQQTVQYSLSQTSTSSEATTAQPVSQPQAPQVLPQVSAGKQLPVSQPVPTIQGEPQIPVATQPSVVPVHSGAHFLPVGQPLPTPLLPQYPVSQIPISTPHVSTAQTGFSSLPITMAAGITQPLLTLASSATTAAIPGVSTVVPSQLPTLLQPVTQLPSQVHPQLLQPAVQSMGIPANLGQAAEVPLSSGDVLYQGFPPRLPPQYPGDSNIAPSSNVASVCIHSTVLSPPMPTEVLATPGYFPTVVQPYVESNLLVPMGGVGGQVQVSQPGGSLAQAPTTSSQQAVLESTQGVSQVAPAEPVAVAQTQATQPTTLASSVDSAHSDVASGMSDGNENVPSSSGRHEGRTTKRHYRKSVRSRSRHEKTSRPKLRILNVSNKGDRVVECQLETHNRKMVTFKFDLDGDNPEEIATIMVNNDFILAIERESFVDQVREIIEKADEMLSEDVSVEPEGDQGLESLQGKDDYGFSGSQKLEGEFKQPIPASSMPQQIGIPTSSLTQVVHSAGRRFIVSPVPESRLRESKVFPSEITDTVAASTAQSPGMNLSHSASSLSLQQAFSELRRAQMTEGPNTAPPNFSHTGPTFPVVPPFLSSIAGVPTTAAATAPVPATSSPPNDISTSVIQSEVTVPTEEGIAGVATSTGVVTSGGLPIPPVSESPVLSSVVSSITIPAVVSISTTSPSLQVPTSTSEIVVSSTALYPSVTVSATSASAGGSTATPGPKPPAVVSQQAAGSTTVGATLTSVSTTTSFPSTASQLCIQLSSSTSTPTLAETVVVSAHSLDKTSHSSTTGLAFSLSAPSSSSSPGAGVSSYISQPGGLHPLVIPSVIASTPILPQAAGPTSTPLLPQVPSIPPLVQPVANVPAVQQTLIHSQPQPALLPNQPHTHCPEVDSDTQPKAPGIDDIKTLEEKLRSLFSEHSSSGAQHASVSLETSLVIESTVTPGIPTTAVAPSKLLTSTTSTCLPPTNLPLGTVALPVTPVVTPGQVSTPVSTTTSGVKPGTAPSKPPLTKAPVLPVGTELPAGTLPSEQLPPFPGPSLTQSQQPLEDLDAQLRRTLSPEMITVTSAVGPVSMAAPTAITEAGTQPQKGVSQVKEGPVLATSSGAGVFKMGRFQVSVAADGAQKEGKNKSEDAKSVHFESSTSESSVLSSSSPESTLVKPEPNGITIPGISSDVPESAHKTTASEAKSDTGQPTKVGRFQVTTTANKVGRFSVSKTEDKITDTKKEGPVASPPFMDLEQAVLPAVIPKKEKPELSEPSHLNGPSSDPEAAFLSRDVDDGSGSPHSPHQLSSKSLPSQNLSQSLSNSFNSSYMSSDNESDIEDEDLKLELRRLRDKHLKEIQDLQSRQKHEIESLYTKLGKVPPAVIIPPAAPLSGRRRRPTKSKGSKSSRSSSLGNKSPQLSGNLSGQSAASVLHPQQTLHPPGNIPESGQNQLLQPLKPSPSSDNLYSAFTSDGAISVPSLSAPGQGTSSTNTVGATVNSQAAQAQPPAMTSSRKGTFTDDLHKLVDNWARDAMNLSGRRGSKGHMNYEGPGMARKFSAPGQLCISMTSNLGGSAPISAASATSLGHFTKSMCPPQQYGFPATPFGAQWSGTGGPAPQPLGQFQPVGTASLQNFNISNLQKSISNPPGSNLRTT
Phosphatidylinositol 4,5-bisphosphate 3-kinase catalytic subunit alpha isoform (Homo sapiens), P42336 [C420R], sequence (P42336 whole entry C420R, the tested form may be a part, canonical isoform): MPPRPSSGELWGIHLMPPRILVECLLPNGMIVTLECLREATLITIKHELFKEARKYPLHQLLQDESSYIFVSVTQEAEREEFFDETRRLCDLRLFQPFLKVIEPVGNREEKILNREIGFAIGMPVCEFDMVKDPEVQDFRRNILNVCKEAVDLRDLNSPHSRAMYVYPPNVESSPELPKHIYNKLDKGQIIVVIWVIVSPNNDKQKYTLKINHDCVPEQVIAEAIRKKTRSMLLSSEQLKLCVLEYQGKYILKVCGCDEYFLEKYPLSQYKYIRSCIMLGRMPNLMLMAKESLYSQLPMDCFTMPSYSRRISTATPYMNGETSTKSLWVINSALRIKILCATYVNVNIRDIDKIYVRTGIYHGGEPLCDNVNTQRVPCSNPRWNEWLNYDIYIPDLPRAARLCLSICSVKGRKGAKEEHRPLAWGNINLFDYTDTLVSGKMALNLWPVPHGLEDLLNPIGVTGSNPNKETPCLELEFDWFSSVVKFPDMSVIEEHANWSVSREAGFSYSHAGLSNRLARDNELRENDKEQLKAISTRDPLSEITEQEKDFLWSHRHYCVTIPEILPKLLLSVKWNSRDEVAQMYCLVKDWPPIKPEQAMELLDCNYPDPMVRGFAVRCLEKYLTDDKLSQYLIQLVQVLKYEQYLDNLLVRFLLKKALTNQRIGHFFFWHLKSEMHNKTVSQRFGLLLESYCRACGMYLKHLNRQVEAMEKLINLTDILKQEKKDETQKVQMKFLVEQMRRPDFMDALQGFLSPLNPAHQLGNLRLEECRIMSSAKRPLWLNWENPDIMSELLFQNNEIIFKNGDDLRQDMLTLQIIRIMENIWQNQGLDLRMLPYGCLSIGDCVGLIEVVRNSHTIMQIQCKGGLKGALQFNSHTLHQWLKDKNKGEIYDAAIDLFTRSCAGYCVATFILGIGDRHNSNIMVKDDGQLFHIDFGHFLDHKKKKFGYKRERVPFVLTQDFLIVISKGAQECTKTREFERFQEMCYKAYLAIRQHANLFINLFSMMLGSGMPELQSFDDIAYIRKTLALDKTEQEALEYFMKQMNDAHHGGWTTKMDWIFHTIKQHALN
Activin receptor type-1-like (Homo sapiens), sequence (P37023 whole entry, the tested form may be a part): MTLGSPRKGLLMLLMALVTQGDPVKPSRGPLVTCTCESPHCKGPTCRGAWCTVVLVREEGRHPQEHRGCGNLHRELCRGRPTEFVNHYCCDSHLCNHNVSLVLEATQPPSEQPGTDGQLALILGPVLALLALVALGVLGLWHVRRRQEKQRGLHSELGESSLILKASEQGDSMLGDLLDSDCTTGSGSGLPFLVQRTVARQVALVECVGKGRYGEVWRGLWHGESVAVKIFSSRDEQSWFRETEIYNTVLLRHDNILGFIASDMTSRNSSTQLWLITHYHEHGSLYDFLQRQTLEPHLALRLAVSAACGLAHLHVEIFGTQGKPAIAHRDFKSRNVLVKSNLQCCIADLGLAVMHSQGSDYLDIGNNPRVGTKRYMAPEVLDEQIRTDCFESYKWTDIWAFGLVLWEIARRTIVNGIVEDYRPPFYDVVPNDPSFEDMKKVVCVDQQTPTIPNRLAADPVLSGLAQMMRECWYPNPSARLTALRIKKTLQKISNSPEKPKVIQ

SMILES: COCCN[C@H]1CC[C@H](Nc2cc(-c3csc(NCC4(C#N)CCOCC4)n3)c(Cl)cn2)CC1
- AUC(0-t) [1]: 591 ng·h/mL
- Activity [2]: 100%
- Activity [3]: 93%
- Activity [4]: 84%
- Activity [5]: 100%
- Activity [6]: 60%
- Activity [7]: 0.3%
- Activity [8]: 79%
- Activity [9]: 100%
- Activity [10]: 100%
- Activity [11]: 80%
- Activity [12]: 94%
- AUC(0-t) [13]: 3940 ng·h/mL
- Activity [14]: 87%
- Activity [15]: 99%
- Activity [16]: 100%
- Activity [17]: 75%
- Activity [18]: 94%
- Activity [19]: 81%
- Activity [20]: 56%
